The sample as a whole holds a higher share of hits than the screen did.
T cruzi growth-1: T. cruzi proliferation inhibition | T. cruzi beta-gal in NIH3T3, GalScreen luminescence, 90 h | inhibition, % at 8.34 µM | actives 5.9% (n = 77,000);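 active = mean inhibition above about 93%, with at least 55% of replicates each passing it, limit read from the data, passing the limit was not always enough; inconclusive = only one of those two conditions holds; inactive = neither condition holds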
GASC1 inh: blocks human GASC-1 (KDM4C) demethylase activity. Q9H3R0. GST-KDM4C 2-372, H3K9me3 peptide, LANCE TR-FRET. inhibition, % at 12.5 µM. actives 0.15% (n = 96,000). AID 720574;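 active = mean replicate inhibition above about 25%, with at least 55% of replicates also reaching it, limit read from the data, passing the limit was not always enough; inconclusive = only one of those two conditions met; inactive = neither condition met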
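System: N-terminal GST-fused human GASC-1 (KDM4C) fragment, residues 2-372 / Amount: 10 nM GST-KDM4C in enzyme reaction / Also added: H3K9me3 peptide with Fe(II)/2OG / Times: 30 min demethylation and 1 h detection at room temperature / Signal: LANCE TR-FRET / Read-out basis: Fall in 671/618 emission ratio as inhibition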
IDH1 mut inh: IDH1 R132H (human) inhibition; actives 0.18% (n = 70,000); IDH1 R132H reductase, diaphorase/resazurin fluorescence, 60 min; inhibition, % at 10 µM; O75874; in the data active = inhibition above about 34%; inconclusive = no clear call, values can overlap the other calls; inactive = below about 11%;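 note: 0% = DMSO and 100% = no enzyme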
Target sequence (O75874 whole entry R132H): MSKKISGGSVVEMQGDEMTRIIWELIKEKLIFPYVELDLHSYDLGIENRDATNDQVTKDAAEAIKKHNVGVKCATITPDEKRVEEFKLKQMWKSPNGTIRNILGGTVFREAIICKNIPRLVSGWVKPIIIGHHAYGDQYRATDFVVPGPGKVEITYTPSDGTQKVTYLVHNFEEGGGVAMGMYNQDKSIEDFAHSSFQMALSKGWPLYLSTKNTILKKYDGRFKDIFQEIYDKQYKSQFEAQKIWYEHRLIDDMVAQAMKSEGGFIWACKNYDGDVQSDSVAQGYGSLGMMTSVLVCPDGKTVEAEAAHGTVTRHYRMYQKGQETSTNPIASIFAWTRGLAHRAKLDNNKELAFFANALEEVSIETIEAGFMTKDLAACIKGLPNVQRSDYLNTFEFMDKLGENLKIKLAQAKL
T cruzi growth-2: Trypanosoma cruzi proliferation inhibition. AID 651739. T. cruzi beta-gal in NIH3T3, GalScreen luminescence, 90 h. actives 72% (n = 5,600). shares compounds with T cruzi growth-1. inhibition, % at 8.35 µM;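 active = mean replicate inhibition above about 95% and at least 55% of replicates individually reaching it, limit read from the data; inconclusive = only one of the two criteria is met; inactive = neither criterion is met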
T cruzi growth-3: blocks T. cruzi growth in NIH3T3 host cells; shares compounds with T cruzi growth-1; T. cruzi beta-gal in NIH3T3, GalScreen luminescence, 90 h; inhibition, % at 2.09 µM; actives 21% (n = 5,600); AID 651740;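 active = mean inhibition above about 95%, with at least 55% of replicates also reaching it, limit read from the data; inconclusive = meets just one of the two conditions; inactive = meets neither condition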;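 note: plate controls were neutral control median for no effect and positive control median for full effect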
3T3 cytotox: NIH/3T3 (mouse) viability loss; shares compounds with T cruzi growth-1; NIH/3T3 viability, CellTiter-Glo ATP luminescence, 90 h; cytotoxicity (signal decrease), % at 8.35 µM; actives 14% (n = 5,600); AID 651742;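 active = mean signal decrease across replicates above about 35% based on untreated-well scatter, with enough replicates individually passing, limit read from the data; inconclusive = no rule stated though some were filed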;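 note: 0% = median of neutral control wells and 100% = median of positive control wells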
NIH3T3 tox 2: cytotoxicity in mouse NIH/3T3 fibroblasts; shares compounds with T cruzi growth-1; NIH/3T3 viability, CellTiter-Glo ATP luminescence, 90 h; inhibition, % at 24.9 µM; actives 56% (n = 5,600); AID 651744;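 active = mean loss of cell viability signal at or above a set limit, and enough replicates individually reaching it; inconclusive = meets only the mean limit or only the replicate share; inactive = meets neither condition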;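 note: 0% = median of neutral control wells and 100% = median of positive control wells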
Numbers without * were called inactive; ? = inconclusive; / = no result shown.

SMILES	T cruzi growth-1	GASC1 inh	IDH1 mut inh	T cruzi growth-2	T cruzi growth-3	3T3 cytotox	NIH3T3 tox 2
CC(C)CC#Cc1ccc2c(c1)O[C@H](CN(C)C(=O)Nc1ccccc1F)[C@H](C)CN([C@H](C)CO)S2(=O)=O	85	-2	-5	/	/	/	/
COc1cccc(-c2ccc3c(c2)O[C@@H](CN(C)C(=O)C2CCOCC2)[C@H](C)CN([C@@H](C)CO)S3(=O)=O)c1	/	0	-1	/	/	/	/
O=C(Nc1ccc(F)cc1)N1CCCCN2[C@@H](CO)[C@@H](c3ccc(C#Cc4ccccc4)cc3)[C@@H]2C1	121*	-4	/	108*	115*	118*	105*
COc1ccc(S(=O)(=O)N(C)C[C@H]2OCCCC[C@@H](C)Oc3ccc(NS(=O)(=O)c4cn(C)cn4)cc3C(=O)N([C@@H](C)CO)C[C@H]2C)cc1	103*	-1	/	107*	33	-27	-14
C[C@H](CO)N1C[C@H](C)[C@@H](CN(C)Cc2ccc3c(c2)OCO3)Oc2ccc(N(C)C)cc2CC1=O	133*	1	-2	105*	90	25	31*
O=C(Nc1ccccc1)N1CCCCN2[C@@H](CO)[C@@H](c3ccc(C#Cc4cccnc4)cc3)[C@@H]2C1	105*	-1	/	109*	90	18	81*
C[C@H]1CN([C@@H](C)CO)C(=O)Cc2cc(NC(=O)C3CC3)ccc2O[C@@H]1CN(C)Cc1ccc(-c2ccccc2)cc1	92	0	3	/	/	/	/
C/C=C/c1ccc([C@H]2[C@@H](CO)N3CCCCN(S(=O)(=O)c4ccc(F)cc4)C[C@H]23)cc1	?	-2	/	108*	39	12	103*
COCC(=O)N1[C@H](C#N)[C@H](c2ccc(C#CCC3CCCC3)cc2)[C@H]1CO	88	-3	/	/	/	/	/
Cc1ccc(S(=O)(=O)Nc2ccc3c(c2)C(=O)N([C@@H](C)CO)C[C@@H](C)[C@@H](CN(C)C(=O)NC2CCCCC2)OCCCC[C@@H](C)O3)cc1	101*	-1	0	99*	71	-21	31
COCC(=O)N1CC[C@@H]2[C@H]1c1cc(-c3ccccc3)ccc1N(C)[C@@H]2CO	108*	2	/	96*	85	-9	-3
COc1cc(Cc2nnc(C(=O)NC(C)C)o2)cc(OC)c1OC	/	/	0	/	/	/	/
O=C(Nc1ccc(Cl)cc1)N[C@H]1CC[C@@H](CCn2cc(-c3ccccc3F)nn2)O[C@H]1CO	154*	1	-1	79	25	1	41*
C[C@@H]1CN([C@@H](C)CO)C(=O)c2cc(NC(=O)Nc3ccc(F)cc3)ccc2O[C@@H](C)CCCCO[C@H]1CN(C)Cc1ccc(C(F)(F)F)cc1	109*	0	-1	100*	112*	25	19
Cc1ccc(-c2ccc([C@H]3[C@H](CO)N4CCCCN(C(=O)Nc5cccc(F)c5)C[C@@H]34)cc2)cc1	106*	1	/	99*	?	118*	105*
Cc1cccc(NC(=O)CSc2nnc(-c3cccs3)n2-c2ccccc2)c1C	/	/	0	/	/	/	/
CC(=O)c1cccc(NC(=O)CSc2ncnc3sc(C)c(C)c23)c1	/	/	0	/	/	/	/
O=C(C[C@@H]1CC[C@@H]2[C@H](COC[C@@H](O)CN2C(=O)Nc2ccc(Cl)c(Cl)c2)O1)NCc1ccc(Cl)cc1	84	-1	/	/	/	/	/
CC(C)N(C(=O)NC(=O)c1ccc(F)cc1F)C(C)C	/	/	0	/	/	/	/
O=C(NCCCN1CCCC1=O)c1cc(-c2ccncc2)nc2ccc(Br)cc12	/	/	0	/	/	/	/
Cc1cc(N(CC(=O)Nc2ccc(Cl)cc2C)S(C)(=O)=O)ccc1Br	/	/	0	/	/	/	/
CS(=O)(=O)N(CC(=O)Nc1cccc([N+](=O)[O-])c1)c1ccc2c3c(cccc13)CC2	/	/	1	/	/	/	/
C/C=C/c1ccc([C@@H]2[C@H]3CN(S(=O)(=O)c4ccc(OC)cc4)CCCCN3[C@H]2CO)cc1	?	-2	/	103*	82	29	68*
COc1ccc(NC(=O)NCc2ccc(C(=O)O)cc2)c(OC)c1	/	/	0	/	/	/	/
COc1cccc(S(=O)(=O)N(C)C[C@@H]2Oc3ncc(C#CCN(C)C)cc3C(=O)N([C@@H](C)CO)C[C@H]2C)c1	103*	10	-1	96*	93	2	3
SMILES	T cruzi growth-1	GASC1 inh	IDH1 mut inh	T cruzi growth-2	T cruzi growth-3	3T3 cytotox	NIH3T3 tox 2
COC(=O)CCCCCCC(=O)N/N=C/c1ccc(OC)c(Br)c1	/	/	-1	/	/	/	/
N#Cc1ccc(-c2ccc3c(c2)[C@H]2[C@H](CCN2S(=O)(=O)c2cccc(F)c2)[C@H](CO)N3)cc1	13	-2	/	/	/	/	/
COc1ccc(-c2ccc3c(c2)[C@@H]2[C@@H](CCN2C(=O)c2cnccn2)[C@H](CO)N3)cc1	?	0	/	112*	85	-9	-32
COc1ccc(S(=O)(=O)N(C)C[C@H]2OCCCC[C@@H](C)Oc3ccc(NS(=O)(=O)c4ccc(C)cc4)cc3C(=O)N([C@H](C)CO)C[C@@H]2C)cc1	7	0	/	/	/	/	/
CCc1ccc(NC(=O)CSc2nnc(-c3ccc(Br)cc3)n2C)cc1	/	/	0	/	/	/	/
COc1ccc(CCNC(=O)C(=O)c2c(C)[nH]c3ccccc23)cc1OC	/	/	-1	/	/	/	/
C[C@@H]1CCCCO[C@@H](CN(C)Cc2ccc3c(c2)OCO3)[C@H](C)CN([C@H](C)CO)C(=O)c2cc(NC(=O)Nc3ccc(F)cc3)ccc2O1	?	1	/	97*	100*	24	104*
CN(C)C(=O)c1cccc(-c2ccc3c(c2)[C@H]2[C@H](CCN2C(=O)c2cnccn2)[C@@H](CO)N3)c1	83	1	/	/	/	/	/
COc1cc(OC)c(NC(=O)CN(C)S(=O)(=O)c2cc(Cl)ccc2Cl)cc1Cl	/	/	0	/	/	/	/
C[C@H](CO)N1C[C@H](C)[C@@H](CN(C)S(C)(=O)=O)Oc2cc(-c3cccc(F)c3)ccc2S1(=O)=O	5	0	-2	/	/	/	/
O=C(C[C@@H]1CC[C@H]2[C@@H](COC[C@@H](O)CN2C(=O)Nc2ccccc2)O1)NCCc1ccncc1	23	-1	/	/	/	/	/
COc1ccc(NC(=O)N(C)C[C@@H]2Oc3cc(C#CCC(C)C)ccc3S(=O)(=O)N([C@H](C)CO)C[C@H]2C)cc1	89	7	0	/	/	/	/
Cc1noc(C)c1S(=O)(=O)Nc1ccc2c(c1)C(=O)N([C@@H](C)CO)C[C@@H](C)[C@H](CN(C)Cc1ccc(C(=O)O)cc1)OCCCC[C@H](C)O2	18	1	/	/	/	/	/
CN(C)C(=O)c1ccc(-c2ccc([C@H]3[C@H](CO)N4CCCCN(C(=O)C5CCCC5)C[C@@H]34)cc2)cc1	80	/	/	/	/	/	/
C[C@@H]1CCCCO[C@@H](CN(C)Cc2ccc(C(F)(F)F)cc2)[C@@H](C)CN([C@H](C)CO)C(=O)c2cc(NC(=O)Nc3ccc(C(F)(F)F)cc3)ccc2O1	99*	0	/	112*	105*	18	6
Cc1sc2ncnc(SCC(=O)Nc3ccccc3-c3ccccc3)c2c1C	/	/	0	/	/	/	/

Assay outcomes from PubChem.
